Measurements reported in ChEMBL document CHEMBL1123127, “Comparison of the hypolipidemic activity of cyclic vs. acyclic imides” (1985).

How the values were obtained:
Mus musculus [1] = assay: Reduction in serum cholesterol in CF1 mice on day 16 following 20 mg/kg i.p. o.d. for 16 days.; type: functional; settings: ip, 384 h, route intraperitoneal
In short: (§1)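 Mice dosed at 20 mg/kg per day for 16 days. On days 9 and 16, blood was taken by tail-vein bleeding into nonheparinized microcapillary tubes and spun for 3 min to give serum. Serum cholesterol was measured by a modified Liebermann–Burchard reaction.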

Mus musculus [2] = assay: Reduction in serum cholesterol in CF1 mice on day 9 following 20 mg/kg i.p. o.d. for 16 days.; type: functional; settings: ip, route intraperitoneal; in short: as §1
Mus musculus [3] = assay: Reduction in serum triglyceride in CF1 mice on day 14 following 20 mg/kg i.p. o.d. for 16 days.; settings: ip

| SMILES | inhibition in vivo at 20 mg/kg (Mus musculus [1]) | inhibition in vivo at 20 mg/kg (Mus musculus [2]) | serum triglyceride % inhibition at 20 mg/kg (Mus musculus [3]) |
| --- | --- | --- | --- |
| CCOC(=O)CCN(C(C)=O)C(C)=O | 25% | 11% | 11% |
| CC(=O)N(CCC(=O)O)C(C)=O | 21% | 20% | 21% |
| CC(=O)CCN(C(C)=O)C(C)=O | 30% | 14% | 20% |
| O=C(O)CCN1C(=O)CCC1=O | 39% | 32% | 44% |
| CC(=O)CCn1c(=O)c2ccccc2c2ccccc2c1=O | 23% | 23% | 10% |
| CCCCN1C(=O)CCC1=O | 15% | 0% | 35% |
| CC(=O)CCN(C(=O)c1ccccc1)C(=O)c1ccccc1 | 26% | 23% | 39% |
| CCOC(=O)CCN1C(=O)CCC1=O | 23% | 11% | 23% |
| O=C(NC(=O)c1ccccc1)c1ccccc1 | 35% | 14% | 7% |
| CCCCn1c(=O)c2ccccc2c2ccccc2c1=O | 23% | 22% | 48% |
| O=c1[nH]c(=O)c2ccccc2c2ccccc12 | 18% | 19% | 19% |
| O=C(O)CCn1c(=O)c2ccccc2c2ccccc2c1=O | 16% | 12% | 25% |
| CCCCN(C(C)=O)C(C)=O | 20% | 11% | 0% |
| CCCCN(C(=O)c1ccccc1)C(=O)c1ccccc1 | 19% | 23% | 30% |
| CC(=O)CCN1C(=O)CCC1=O | 10% | 12% | 25% |
| CCOC(=O)C(C)(C)Oc1ccc(Cl)cc1 [CLOFIBRATE] | 13% | 12% | 25% |
| CC(=O)NC(C)=O [DIACETAMIDE] | 18% | 4% | 2% |
| O=C1NC(=O)c2ccccc21 [PHTHALIMIDE] | 43% | 37% | 56% |
| O=C1CCC(=O)N1 [SUCCINIMIDE] | 27% | 2% | 32% |
